In brackets after ≈: the same amount, converted by molar mass.
Key:
Staphylococcus aureus [1] = assay: Antibacterial activity against methicillin-sensitive Staphylococcus aureus ATCC 25923 after 24 hrs by resazurin dye based microdilution assay; format: functional; settings: ATCC 25923, 24 h
Method in brief: (§1)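 MIC taken as the lowest concentration giving visible inhibition and/or by resazurin (1 mg/mL). Gentamicin was the control. Run in duplicate, repeated at least three times.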

Trypanosoma cruzi = assay: Antitrypanosomal activity against Trypanosoma cruzi Tulahuen intracellular amastigote harboring LacZ infected in human U937 cells after 72 hrs by CPRG/Nonidet reagent based spectrophotometric method; format: functional, cell-based; settings: U-937, 72 h
Method in brief: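 U-937 cells at 2.5 × 10^5 cells/mL in RPMI-1640 with 10% serum and 0.1 µg/mL PMA were infected with β-galactosidase-transfected Tulahuen epimastigotes at 5 parasites per cell. Infected cells were exposed to 50, 12.5, 3.125 and 0.78 µg/mL for 72 h. CPRG (100 uM) and 0.1% Nonidet P-40 were added for 3 h, read at 570 nm. EC50 by Probit. Triplicate, at least two experiments; benznidazole as reference.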

Candida albicans [2] = assay: Growth inhibition of Candida albicans ATCC 10231 at 62.5 ug/ml incubated for 48 hrs under dark condition by broth microdilution method relative to control; format: functional; settings: ATCC 10231, 48 h, read-out: GI
Method in brief: (§2)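 CLSI M27-A3 broth microdilution in RPMI-1640, DMSO ≤1%. Inoculum 1-5 × 10^3 CFU/mL. Incubated 48 h at 30 °C, dark. % inhibition = 100 − (OD405 test − sterility control)/(OD405 growth control − sterility control), with growth and sterility control wells. Triplicate.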

Staphylococcus aureus [3] = assay: Antibacterial activity against methicillin-resistant Staphylococcus aureus ATCC 43300 after 24 hrs by resazurin dye based microdilution assay; format: functional; settings: ATCC 43300, 24 h
Method in brief: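 Broth microdilution in Mueller Hinton broth, inoculum 5 × 10^5 – 8 × 10^5. Compound stocks diluted in MHB with 5% DMSO and 0.1% Tween 80. Incubation 24 h at 35-37 °C. MIC is the lowest concentration with visible growth inhibition and/or by resazurin (1 mg/mL) read-out. Gentamicin as control. Run in duplicate, replicated at least three times.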

Candida albicans [4] = assay: Growth inhibition of Candida albicans ATCC 10231 at 125 ug/ml incubated for 48 hrs under dark condition by broth microdilution method relative to control; format: functional; settings: ATCC 10231, 48 h, read-out: GI; method in brief: as §2
Plasmodium falciparum = assay: Antiplasmodial activity against chloroquine-sensitive Plasmodium falciparum 3D7 assessed as reduction in parasitic LDH activity after 48 hrs by Malstat reagent based […] method; format: functional; settings: 3D7, 48 h
Method in brief: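 Unsynchronized P. falciparum 3D7 at 0.5% parasitemia and 1% hematocrit in RPMI with 3% Albumax II. Exposed to 100, 25, 6.25 and 1.56 µg/mL for 48 h at 37 °C under 90% N2/5% CO2/5% O2. After three freeze-thaw cycles, LDH measured with Malstat and NBT/PES, 1 h in the dark, read at 650 nm. IC50 by Probit; triplicate, ≥2 experiments.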

Candida albicans [5] = assay: Growth inhibition of Candida albicans ATCC 10231 at 15.62 ug/ml incubated for 48 hrs under dark condition by broth microdilution method relative to control; format: functional; settings: ATCC 10231, 48 h, read-out: GI; method in brief: as §2
U-937 = assay: Cytotoxicity against human U937 cells after 72 hrs by MTT assay; format: cell-based; settings: u-937, 72 h
Method in brief: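 Exponentially growing U-937 at 1 × 10^5 cells/mL in RPMI-1640 with 10% FBS were exposed to 200, 50, 12.5 and 3.125 µg/mL for 72 h at 37 °C, 5% CO2. MTT for 3 h, stopped with isopropanol/SDS, formazan read at 570 nm, blank-corrected. LC50 by Probit from % viability against untreated cells. Triplicate, at least two independent experiments.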

Leishmania panamensis = assay: Antileshmanial activity against EpiR/GFP fused Leishmania panamensis MHOM/CO/87/UA140 intracellular amastigotes infected in human […] cells after 72 hrs by flow cytometric method; format: functional, cell-based; settings: MHOM/CO/87/UA140, 72 h
Method in brief: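 PMA-treated U-937 cells (3 × 10^5 cells/mL) infected with stationary-phase GFP L. panamensis promastigotes (15:1), 3 h at 34 °C, then washed. After 24 h, compounds added at 50, 12.5, 3.125 and 0.78 µg/mL for 72 h at 37 °C. EC50 by Probit; triplicate, two experiments.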

Pseudomonas aeruginosa = assay: Antibacterial activity against Pseudomonas aeruginosa ATCC 27853 after 24 hrs by resazurin dye based microdilution assay; format: functional; settings: ATCC 27853, 24 h; method in brief: as §1
Cryptococcus neoformans [6] = assay: Growth inhibition of Cryptococcus neoformans ATCC 32264 at 7.8 ug/ml incubated for 48 hrs under dark condition by broth microdilution method relative to control; format: functional; settings: ATCC 32264, 48 h, read-out: GI; method in brief: as §2
Cryptococcus neoformans [7] = assay: Growth inhibition of Cryptococcus neoformans ATCC 32264 at 31.25 ug/ml incubated for 48 hrs under dark condition by broth microdilution method relative to control; format: functional; settings: ATCC 32264, 48 h, read-out: GI; method in brief: as §2
Candida albicans [8] = assay: Antifungal activity against Candida albicans ATCC 10231 incubated for 48 hrs under dark condition by broth microdilution method; format: functional; settings: ATCC 10231, 48 h
Method in brief: (§3)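 CLSI M27-A3 broth microdilution in RPMI-1640, DMSO ≤1%, compounds at 250-0.98 µg/mL final. Inoculum 1-5 × 10^3 CFU/mL. Incubated 48 h at 30 °C in a moist dark chamber, read at OD405. MIC80 and MIC50 taken from % inhibition dose-response curves (mean ± SEM, triplicate). Amphotericin B was the positive control.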

Escherichia coli = assay: Antibacterial activity against Escherichia coli ATCC 25922 after 24 hrs by resazurin dye based microdilution assay; format: functional; settings: ATCC 25922, 24 h; method in brief: as §1
Cryptococcus neoformans [9] = assay: Growth inhibition of Cryptococcus neoformans ATCC 32264 at 62.5 ug/ml incubated for 48 hrs under dark condition by broth microdilution method relative to control; format: functional; settings: ATCC 32264, 48 h, read-out: GI; method in brief: as §2
Cryptococcus neoformans [10] = assay: Growth inhibition of Cryptococcus neoformans ATCC 32264 at 125 ug/ml incubated for 48 hrs under dark condition by broth microdilution method relative to control; format: functional; settings: ATCC 32264, 48 h, read-out: GI; method in brief: as §2
Candida albicans [11] = assay: Growth inhibition of Candida albicans ATCC 10231 at 31.25 ug/ml incubated for 48 hrs under dark condition by broth microdilution method relative to control; format: functional; settings: ATCC 10231, 48 h, read-out: GI; method in brief: as §2
Klebsiella pneumoniae [12] = assay: Antibacterial activity against carbapenemase positive Klebsiella pneumoniae BAA 1705 after 24 hrs by resazurin dye based microdilution assay; format: functional; settings: BAA 1705, 24 h; method in brief: as §1
Candida albicans [13] = assay: Growth inhibition of Candida albicans ATCC 10231 at 3.4 ug/ml incubated for 48 hrs under dark condition by broth microdilution method relative to control; format: functional; settings: ATCC 10231, 48 h, read-out: GI
Candida albicans [14] = assay: Growth inhibition of Candida albicans ATCC 10231 at 250 ug/ml incubated for 48 hrs under dark condition by broth microdilution method relative to control; format: functional; settings: ATCC 10231, 48 h, read-out: GI; method in brief: as §2
Cryptococcus neoformans [15] = assay: Growth inhibition of Cryptococcus neoformans ATCC 32264 at 250 ug/ml incubated for 48 hrs under dark condition by broth microdilution method relative to control; format: functional; settings: ATCC 32264, 48 h, read-out: GI; method in brief: as §2
Klebsiella pneumoniae [16] = assay: Antibacterial activity against ESBL positive Klebsiella pneumoniae ATCC 700603 after 24 hrs by resazurin dye based microdilution assay; format: functional; settings: Klebsiella pneumoniae, 700603, 24 h; method in brief: as §1
Candida albicans [17] = assay: Growth inhibition of Candida albicans ATCC 10231 at 7.8 ug/ml incubated for 48 hrs under dark condition by broth microdilution method relative to control; format: functional; settings: ATCC 10231, 48 h, read-out: GI; method in brief: as §2
Cryptococcus neoformans [18] = assay: Growth inhibition of Cryptococcus neoformans ATCC 32264 at 3.4 ug/ml incubated for 48 hrs under dark condition by broth microdilution method relative to control; format: functional; settings: ATCC 32264, 48 h, read-out: GI
Cryptococcus neoformans [19] = assay: Growth inhibition of Cryptococcus neoformans ATCC 32264 at 15.62 ug/ml incubated for 48 hrs under dark condition by broth microdilution method relative to control; format: functional; settings: ATCC 32264, 48 h, read-out: GI; method in brief: as §2
Staphylococcus aureus [20] = assay: Antibacterial activity against vancomycin-intermediate Staphylococcus aureus after 24 hrs by resazurin dye based microdilution assay; format: functional; method in brief: as §1
Neisseria gonorrhoeae = assay: Antibacterial activity against beta lactamase positive Neisseria gonorrhoeae ATCC 31426 by oxidase test; format: functional
Method in brief: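 Agar dilution MIC on GC agar with 1% isovitalex containing increasing compound concentrations. Plates inoculated with about 1×10^4 CFU (5 µL). MIC is the lowest concentration that inhibited growth, with growth confirmed by oxidase test. Run in duplicate, repeated at least three times.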

Cryptococcus neoformans [21] = assay: Antifungal activity against Cryptococcus neoformans ATCC 32264 incubated for 48 hrs under dark condition by broth microdilution method; format: functional; settings: ATCC 32264, 48 h; method in brief: as §3

SMILES	MIC (Staphylococcus aureus [1])	EC50 (Trypanosoma cruzi)	inhibition of growth at 62.5 µg/mL (Candida albicans [2])	MIC (Staphylococcus aureus [3])	inhibition of growth at 125 µg/mL (Candida albicans [4])	EC50 (Plasmodium falciparum)	inhibition of growth at 15.62 µg/mL (Candida albicans [5])	LC50 (U-937)	EC50 (Leishmania panamensis)	MIC (Pseudomonas aeruginosa)	inhibition of growth at 7.8 µg/mL (Cryptococcus neoformans [6])	inhibition of growth at 31.25 µg/mL (Cryptococcus neoformans [7])	MIC50 (Candida albicans [8])	MIC80 (Candida albicans [8])	MIC (Escherichia coli)	inhibition of growth at 62.5 µg/mL (Cryptococcus neoformans [9])	inhibition of growth at 125 µg/mL (Cryptococcus neoformans [10])	inhibition of growth at 31.25 µg/mL (Candida albicans [11])	MIC (Klebsiella pneumoniae [12])	inhibition of growth at 3.4 µg/mL (Candida albicans [13])	further results
COc1cc(C2=NN(c3cc(Cl)cc(Cl)c3)C(c3cccc(Nc4ccnc5cc(Cl)ccc45)c3)C2)cc(OC)c1OC (stereo not given)	> 1000 µg/mL	21.9 µg/mL (≈ 34.6 µM)	5.81%	> 1000 µg/mL	10.6%	10.9 µg/mL (≈ 17.2 µM)	2.69%	> 200 µg/mL	16.5 µg/mL (≈ 26 µM)	> 1000 µg/mL	3.27%	3.54%	≥ 250 µg/mL	≥ 250 µg/mL	> 1000 µg/mL	3.82%	6.13%	5.79%	> 1000 µg/mL	0.27%	inhibition of growth at 250 µg/mL (Candida albicans [14]): 20.3%; inhibition of growth at 250 µg/mL (Cryptococcus neoformans [15]): 25.6%; MIC (Klebsiella pneumoniae [16]): > 1000 µg/mL; inhibition of growth at 7.8 µg/mL (Candida albicans [17]): 1.1%; inhibition of growth at 3.4 µg/mL (Cryptococcus neoformans [18]): 0%; inhibition of growth at 15.62 µg/mL (Cryptococcus neoformans [19]): 3.54%; MIC (Staphylococcus aureus [20]): > 1000 µg/mL; MIC (Neisseria gonorrhoeae): > 1000 µg/mL; MIC50 (Cryptococcus neoformans [21]): ≥ 250 µg/mL; MIC80 (Cryptococcus neoformans [21]): ≥ 250 µg/mL
CC(=O)N1N=C(c2ccccc2)CC1c1cccc(Nc2ccnc3cc(Cl)ccc23)c1 (stereo not given)	> 1000 µg/mL	4.26 µg/mL (≈ 9.66 µM)	23.1%	> 1000 µg/mL	27.5%	12.7 µg/mL (≈ 28.7 µM)	19.8%	5.8 µg/mL (≈ 13.2 µM)	3.67 µg/mL (≈ 8.32 µM)	> 1000 µg/mL	8.77%	12.3%	250 µg/mL (≈ 567 µM)	≥ 250 µg/mL	> 1000 µg/mL	12.8%	41.9%	21.2%	> 1000 µg/mL	5.28%	inhibition of growth at 250 µg/mL (Candida albicans [14]): 53.3%; inhibition of growth at 250 µg/mL (Cryptococcus neoformans [15]): 69.2%; MIC (Klebsiella pneumoniae [16]): > 1000 µg/mL; inhibition of growth at 7.8 µg/mL (Candida albicans [17]): 10.5%; inhibition of growth at 3.4 µg/mL (Cryptococcus neoformans [18]): 0%; inhibition of growth at 15.62 µg/mL (Cryptococcus neoformans [19]): 12.2%; MIC (Staphylococcus aureus [20]): > 1000 µg/mL; MIC (Neisseria gonorrhoeae): > 1000 µg/mL; MIC50 (Cryptococcus neoformans [21]): 250 µg/mL (≈ 567 µM); MIC80 (Cryptococcus neoformans [21]): ≥ 250 µg/mL
Cc1ccc(C2=NN(c3cc(Cl)cc(Cl)c3)C(c3cccc(Nc4ccnc5cc(Cl)ccc45)c3)C2)cc1 (stereo not given)	> 1000 µg/mL	49.2 µg/mL (≈ 88.3 µM)	0%	> 1000 µg/mL	3.88%	65.2 µg/mL (≈ 117 µM)	0%	> 200 µg/mL	18.1 µg/mL (≈ 32.5 µM)	> 1000 µg/mL	1.15%	6.71%	≥ 250 µg/mL	≥ 250 µg/mL	> 1000 µg/mL	8.02%	15.3%	0%	> 1000 µg/mL	0%	inhibition of growth at 250 µg/mL (Candida albicans [14]): 17.9%; inhibition of growth at 250 µg/mL (Cryptococcus neoformans [15]): 40.9%; MIC (Klebsiella pneumoniae [16]): > 1000 µg/mL; inhibition of growth at 7.8 µg/mL (Candida albicans [17]): 0%; inhibition of growth at 3.4 µg/mL (Cryptococcus neoformans [18]): 0%; inhibition of growth at 15.62 µg/mL (Cryptococcus neoformans [19]): 1.85%; MIC (Staphylococcus aureus [20]): > 1000 µg/mL; MIC (Neisseria gonorrhoeae): > 1000 µg/mL; MIC50 (Cryptococcus neoformans [21]): ≥ 250 µg/mL; MIC80 (Cryptococcus neoformans [21]): ≥ 250 µg/mL

Source: ChEMBL document CHEMBL4038284, “Synthesis of novel quinoline-based 4,5-dihydro-1H-pyrazoles as potential anticancer, antifungal, antibacterial and antiprotozoal agents” (Eur J Med Chem, 2017)
